ATG4B inhibitor = ATG4B (human) cysteine protease inhibition. AID 504462. inhibition, % at 8.33 µM. 340,000 compounds, 0.51% hits. ATG4B cleavage of LC3-PLA2, NBD-HPC fluorescence, 1 h; in the data active = inhibition above about 40%
ABHD4 inh = ABHD4 (mouse) inhibition, primary FP screen | 370,000 compounds, 0.54% hits | AID 720543 | inhibition, % at 8.92 µM | purified mABHD4, FP-Rh probe fluorescence polarization;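 active = inhibition exceeding the mean over every tested compound plus 3 SD, cut at about 30% in these data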;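 also: 0% = plate median of compound wells and 100% = S159A mutant with DMSO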
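Material: mouse ABHD4 enzyme, wild type; Benchmarks: S159A mutant high control, sample median low control; Buffer or medium: HEPES pH 7.0, NaCl, Pluronic buffer; Signal: fluorescence polarization; Read-out: percent inhibition of probe binding, normalized to plate controls; Timing: pre-incubation 45 min, probe exposure 60 min, at 25 °C; Dosing: 8.92 µM, single dose.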
SIAE primary = blocks human sialic acid acetylesterase. Q9HAT2. SIAE FP-Rh probe binding, fluorescence polarization. inhibition, % at 9.66 µM. 370,000 compounds, 0.69% hits. AID 1053197;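 active = inhibition above a cutoff: mean of compounds within the control limits plus 3 SD of those, cut at about 17% in these data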;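 also: 0% = plate median of compound wells and 100% = probe without SIAE protein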
TCR-CD3 inh = human TCR-CD3 binding inhibition; TAMRA-labeled TCR probe fluorescence, biochemical; inhibition, % at 9.4 µM; 360,000 compounds, 0.37% hits; AID 651800; in the data active = inhibition above about 19%;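 also: recombinant mutant TCR 2C K166C tagged with TAMRA read by polarization; 0% = receptor in buffer alone and 100% = receptor with positive control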
PRMT1 FP inh = PRMT1 (human) inhibition, primary screen; recombinant PRMT1, activity-based probe fluorescence polarization; inhibition, % at 2.79 µM; 370,000 compounds, 1.3% hits; AID 652257;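 active = inhibition above about 21% made by adding two undisclosed values, limit read from the data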
HTRA1 inhibitor = HTRA1 (human) protease inhibition. recombinant HTRA1, FP-rhodamine activity-based probe, fluorescence polarization. inhibition, % at 5.96 µM. 340,000 compounds, 0.5% hits. Q92743; in the data active = inhibition above about 36%;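 also: 0% = enzyme with DMSO and 100% = wells lacking enzyme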
Target sequence (Q92743 whole entry, looked up): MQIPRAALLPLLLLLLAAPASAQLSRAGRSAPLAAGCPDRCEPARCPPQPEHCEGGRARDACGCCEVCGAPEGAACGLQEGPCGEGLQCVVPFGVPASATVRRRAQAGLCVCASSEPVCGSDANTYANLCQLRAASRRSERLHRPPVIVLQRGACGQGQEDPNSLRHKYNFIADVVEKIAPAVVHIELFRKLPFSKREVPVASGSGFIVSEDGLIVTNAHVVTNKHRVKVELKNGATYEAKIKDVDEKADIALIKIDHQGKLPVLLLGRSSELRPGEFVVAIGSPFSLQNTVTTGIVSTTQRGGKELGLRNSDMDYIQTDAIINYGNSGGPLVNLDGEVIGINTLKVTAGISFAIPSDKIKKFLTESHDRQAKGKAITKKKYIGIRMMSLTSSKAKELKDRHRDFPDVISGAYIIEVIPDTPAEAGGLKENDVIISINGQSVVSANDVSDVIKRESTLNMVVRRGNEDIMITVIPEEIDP
ABHD4 confirm = confirmation of mouse ABHD4 inhibitors; shares compounds with ABHD4 inh; purified mABHD4, FP-Rh probe fluorescence polarization; inhibition, % at 8.92 µM; 1,800 compounds, 55% hits;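 active = mean inhibition across replicates above the hit cutoff set in the primary screen, cut at about 30% in these data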;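 also: 0% = wild-type ABHD4 with DMSO and 100% = catalytically dead S159A mutant with DMSO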
An asterisk follows results filed as active; . = no result given; + = active, no number. Sampled rows, rich in hits. Any-hit rate of the full collection: about 2.9%.

SMILES	ATG4B inhibitor	ABHD4 inh	SIAE primary	TCR-CD3 inh	PRMT1 FP inh	HTRA1 inhibitor	ABHD4 confirm
CNCc1ccccc1Sc1cc(O)ccc1O	21	50*	17	3	58*	36	63*
Cc1nn(-c2ccccc2)c(N2CCCC2)c1/C=N/NC(=S)Nc1ccccc1C(F)(F)F	0	54*	6	-2	-1	-2	57*
CCCCCNC(=O)c1ccc2c(=O)[nH]c3c(C(=O)NCC4CCCO4)sc(=S)n3c2c1 (configuration not stated)	24	32*	-1	12	0	9	40*
Cc1ccccc1N1CCN(S(=O)(=O)c2ccc3c(c2)oc(=O)n3C)CC1	.	-2	8	.	-3	.	.
COc1cccc(/C=N/Nc2snc(SC)c2C#N)c1O	-24	33*	-24	5	0	6	23
CCCCCCSc1ccc(-c2nc3ccccn3c2NCCCC)cc1	6	44*	5	3	1	0	50*
Cc1ccc(OCC(C)CN2CCC(C(O)(c3ccccc3)c3ccccc3)CC2)cc1 (configuration not stated)	.	3	1	.	-4	.	.
CCCCNS(=O)(=O)/C=C/c1ccccc1CNC(=O)OC(C)(C)C	.	-7	1	.	-3	.	.
CCOC(=O)N1CCN(c2cc(NCCO)c([N+](=O)[O-])c3nonc23)CC1	-7	6	2	3	-3	8	.
COc1ccc(/C=N/Nc2snc(SC)c2C#N)cc1OC	-2	35*	-4	1	7	2	34*
CCCCN1CC(=O)N2[C@H](C[C@@]3(C)c4ccccc4N(S(=O)(=O)c4ccccc4)[C@@H]23)C1=O	.	0	3	.	-2	.	.
O=Nc1c(O)ccc2cc(S(=O)(=O)O)ccc12	-3	.	.	.	.	1	.
COc1cccc(-n2cc(-c3ccc(F)cc3)[nH]c2=S)c1	-5	0	8	0	14	2	.
C/C(C=NNC(=O)CSc1nc2ccccc2n1C)=C\c1ccccc1	.	-1	0	.	-3	.	.
O=C1c2ccc3c4c(ccc(c24)C(=O)N1c1ccc2ccccc2c1)CC3	0	-5	-9	4	-3	2	.
CC[C@@H](C)[C@H](CNC)NC[C@@H](Cc1cccc2ccccc12)NCCc1cccc(C(F)(F)F)c1	8	49*	0	0	-2	-7	51*
O=C1c2ccccc2C(=O)c2cc(S(=O)(=O)Nc3ccccc3)ccc21	-9	40*	5	-2	-1	8	53*
CCCCc1c(-c2ccccc2OC)ncn1Cc1cccc(C)c1	.	11	5	8	-2	.	.
CCNC(=S)NNC(=O)c1cccn(Cc2ccc(Cl)cc2)c1=O	-1	14	1	12	2	20	.
CCOC(=O)c1c(C)[nH]c(O)c1C=Nc1ccc(Cl)cc1	-7	59*	1	12	6	24	8
O=C(c1cc(F)ccc1F)N1CCC(Oc2cccnc2)CC1	.	0	-9	.	-2	.	.
COc1cc(/C=C2\SC(=O)N(CC(=O)Nc3cccc(C)c3)C2=O)cc([N+](=O)[O-])c1O	33	31*	-4	-4	9	.	80*
COc1ccc(C(C)NC(=S)NCc2ccc(F)cc2)cc1 (configuration not stated)	12	0	1	-1	0	-5	.
O=C(NCc1ccco1)C1CCCN(S(=O)(=O)c2ccc(F)cc2)C1 (configuration not stated)	.	0	1	.	-2	.	.
CCn1cnc2cc(NCc3cccc(OC)c3O)ccc21	-1	+	0	5	3	13	6
SMILES	ATG4B inhibitor	ABHD4 inh	SIAE primary	TCR-CD3 inh	PRMT1 FP inh	HTRA1 inhibitor	ABHD4 confirm
Cc1nn(-c2ccccc2)c(N2CCCC2)c1/C=N/NC(=S)Nc1cc(C(F)(F)F)ccc1Cl	-6	6	8	4	0	-5	.
CCOc1ccc(N2C(=O)C3ON(c4ccccc4)C(c4ccco4)C3C2=O)cc1 (configuration not stated)	9	9	4	4	-2	-14	.
N#CCC(=O)NNc1c([N+](=O)[O-])cc(C(F)(F)F)cc1[N+](=O)[O-]	1	43*	7	-8	3	.	5
C=CCN(C(=O)[C@@H](C)[C@@H](O)c1ccc2ccccc2c1)c1ccccc1	.	-4	-3	.	3	.	.
Oc1csc(Cc2nc(-c3ccc(-c4ccccc4)cc3)cs2)n1	-6	33*	4	2	1	2	-8
Cc1ccccc1Cn1cc(CN2[C@@H](CC(C)C)COc3cc(Br)ccc3S2(=O)=O)nn1	.	-2	-3	.	-3	.	.
O=C(O)c1cccc(NS(=O)(=O)c2ccc3c(c2)C(=O)c2ccccc2C3=O)c1	4	45*	-5	-1	1	2	37*
CCN1CCN(C2=C(NS(=O)(=O)c3ccccc3)C(=O)c3ccccc3C2=O)CC1	4	7	11	3	7	4	.
CCCOc1ccc(N2C(=O)CC(N3CCN(c4ccccc4F)CC3)C2=O)cc1 (configuration not stated)	-2	1	7	5	2	-10	.
CCOC(=O)c1c(-c2ccccc2)[nH]c2ccc(O)cc12	-4	31*	5	-6	-2	-9	42*
CC(C)c1ccc2c(c1)C(N1CCNCC1)Cc1ccc(F)cc1S2 (configuration not stated)	-3	32*	-11	-6	6	.	47*
Cc1ccc(NC(=O)CC2SC(=NC3CCCCC3)NC2=O)cc1 (configuration not stated)	-13	-18	-2	0	8	-5	.
CC1(C)CC(=O)C=C(Nc2ccc(C(=O)O)c(O)c2)C1	-3	32*	9	3	10	-2	-2
O=C(Nc1c(-c2ccccc2)nc2ncccn12)c1ccc(F)cc1	.	1	1	.	-2	.	.
CNC[C@@H](CC1CCCCC1)NC[C@H](CC(C)C)NCCc1cccc(C(F)(F)F)c1	2	31*	-3	-5	2	5	52*
CCc1ccccc1Nc1ccc(C(=O)O)cc1N	7	19	3	12	3	14	.
Cc1ccnc(Nc2nc(-c3ccc(O)cc3)cs2)c1	-19	8	7	-5	2	16	.
C=CCSC1=N/C(=C\C=C\c2ccco2)C(=O)S1	25	64*	13	16	44*	24	7

Screening results (PubChem BioAssay)
